A selection: hits, their analogues and other compounds. The true share with any hit is near 12%.
WT yeast gro inh: growth inhibition of WT yeast, mitochondrial fusion screen | mitochondrial fusion phenotypic screen, WT strain | inhibition, % at 10 µM | actives 2.1% (n = 190,000); in the data active = inhibition above about 58%; tested in S. cerevisiae
L major viab: reduces viability of Leishmania major promastigotes | actives 9% (n = 200,000) | AID 1063 | inhibition, % at 10 µM | resazurin fluorescence viability; in the data active = inhibition above about 50%;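 note: promastigotes grown with compound for 44 hours at 28 °C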
ABCB1 block: human ABCB1 inhibition, ABCG2 as counter-screen; CCRF-Adr cells, JC-1 efflux, flow cytometry; inhibition, % at 6.6 µM; actives 0.067% (n = 190,000); P08183; in the data active = inhibition above about 40%;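 note: higher value means more JC-1 retained so stronger ABCB1 efflux block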
ABCG2 inh: human ABCG2 inhibition, ABCB1 as counter-screen; Q9UNQ0; actives 0.1% (n = 190,000); inhibition, % at 6.6 µM; IgMXP3 cells, JC-1 efflux, flow cytometry;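 active = inhibition above 80%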
Target sequence (Q9UNQ0 whole entry, looked up): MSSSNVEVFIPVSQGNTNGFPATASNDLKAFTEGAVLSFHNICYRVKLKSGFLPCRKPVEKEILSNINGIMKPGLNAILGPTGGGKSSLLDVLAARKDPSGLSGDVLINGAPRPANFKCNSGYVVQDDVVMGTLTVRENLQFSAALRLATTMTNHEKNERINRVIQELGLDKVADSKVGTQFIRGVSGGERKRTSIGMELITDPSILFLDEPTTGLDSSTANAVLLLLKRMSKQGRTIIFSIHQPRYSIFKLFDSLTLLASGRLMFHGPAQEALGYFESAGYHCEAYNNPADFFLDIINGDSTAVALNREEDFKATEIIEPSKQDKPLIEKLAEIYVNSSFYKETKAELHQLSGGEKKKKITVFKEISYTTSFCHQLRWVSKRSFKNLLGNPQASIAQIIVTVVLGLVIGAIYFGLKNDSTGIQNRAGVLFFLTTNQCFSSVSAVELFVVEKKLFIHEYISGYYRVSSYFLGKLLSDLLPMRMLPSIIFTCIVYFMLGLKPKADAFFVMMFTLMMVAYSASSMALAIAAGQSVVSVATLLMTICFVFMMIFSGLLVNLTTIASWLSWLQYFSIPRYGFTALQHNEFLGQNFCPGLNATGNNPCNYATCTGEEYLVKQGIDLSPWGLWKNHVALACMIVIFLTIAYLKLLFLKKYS
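test system = two drug-resistant human cell lines, ABCG2 and ABCB1 | amount = 3 million cells/mL final, two lines in 1:1 ratio | reagent = JC-1 transporter substrate | doses = one concentration, 6.6 µM final | incubation = 10 min at 25 °C | signal = flow cytometric JC-1 green MFI at 530 nm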
RAM network inh: yeast RAM network inhibition; inhibition, % at 50 µM; actives 1.8% (n = 190,000); AID 868; S. cerevisiae dse1pr::URA3 reporter, 5-FOA growth OD615, 2 d; analog-sensitive cbk1-as2 kinase mutant strain;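 active = inhibition above a set limit, 3 SD over mean compound inhibition, cut at about 8.4% in these data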;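 note: inhibition rescues growth on 5-FOA so higher OD means more RAM inhibition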
Hits are given with their value; – = inactive; · = not tested or not shown.

SMILES | WT yeast gro inh | L major viab | ABCB1 block | ABCG2 inh | RAM network inh
Cc1cc(S(=O)(=O)NCCCN2CCOCC2)ccc1F | – | 91 | – | – | –
CCc1c(C)nc(SCC(=O)Nc2nc(-c3ccc(OC)cc3)cs2)[nH]c1=O | – | – | – | – | 11
CC1CCCN(c2ccc(/C=C(\C#N)c3nn(-c4ccccc4)c(N)c3C#N)cc2[N+](=O)[O-])C1 (stereo not drawn) | – | 95.6 | – | – | –
Cc1ccc(OCC(=O)N/N=C/c2ccc([N+](=O)[O-])o2)cc1 | – | 100 | – | – | –
CN1CCN(C2=Nc3cc(F)ccc3Cc3ccccc32)CC1 | – | · | · | – | ·
Cc1nnsc1C(=O)N/N=C/c1ccc2ccccc2c1O | – | 100 | – | – | –
COc1cc(C(=O)OC2CC3CCC2(C)C3(C)C)ccc1OC(C)=O (stereo not drawn) | 73 | – | – | – | –
COc1cc2ncnc(NCc3ccc(Cl)cc3)c2cc1OC | – | 62.1 | – | – | –
CN(c1ccccc1)S(=O)(=O)c1ccc(Cl)c(C(=O)Nc2ccc(-c3nc4ccccc4[nH]3)cc2)c1 | – | 95.7 | – | – | –
Cc1nc(Cl)sc1C(=O)Nc1cccc(Cl)c1C | – | – | – | – | –
COc1cccc(-c2nc(-c3ccc4c(c3)-c3ccccc3S4(=O)=O)c(-c3ccccc3)[nH]2)c1OC | – | 56.7 | – | – | 9.2
CCCCS(=O)(=O)/C=C\C1C2C=CC(C2)C1S(=O)(=O)CCCC (stereo not drawn) | – | – | – | – | –
Cc1nc(NC(=O)c2ccccc2)sc1-c1csc(NCCc2ccccc2)n1 | – | 100 | – | – | –
COc1ccc(OC)c(-n2c(SCC(=O)Nc3cc(C)on3)nnc2-c2c[nH]c3ccccc23)c1 | – | 99.8 | – | – | –
Cc1cc(=O)oc2cc(OCc3ccc(C(=O)N4CCN(c5ccccc5)CC4)cc3)ccc12 | – | 65 | – | – | –
COc1cc(/C=N/NC(=O)c2cccs2)ccc1OCc1ccccc1 | – | – | – | – | –
CC(C)(C)c1ccc(OCC(=O)Nc2ccc3c4c(cccc24)C(=O)NC3=O)cc1 | – | – | – | – | –
O=C(Nc1ccc(Cl)c([N+](=O)[O-])c1)C(NCCCO)c1ccccc1 (stereo not drawn) | – | – | – | – | –
CCC(Oc1ccccc1)C(=O)O/N=C(\N)c1ccc(OC)c(OC)c1 (stereo not drawn) | – | – | – | – | –
COc1ccc(C2C(C#N)=C(N)N(c3sc4c(c3C#N)CCCC4)C3=C2C(=O)CC(C)(C)C3)cc1 (stereo not drawn) | – | 83 | – | – | –
CC(C)(Oc1ccc(Cl)cc1)C(=O)N1CCN(c2ccccn2)CC1 | – | 62 | – | – | –
Cn1c(-c2cccc(Br)c2)cnc1NCc1cccnc1 | – | 97 | – | – | –
CCc1cc(C(=O)OC)c(NC(=O)C2CC(=O)NN2Cc2ccccc2)s1 (stereo not drawn) | – | 99 | – | – | –
CC(C)=C1C2CCC1C1C(=O)N(c3nc(-c4ccccc4)c(C)s3)C(=O)C21 (stereo not drawn) | 58.8 | – | – | – | –
O=C(NCc1cccnc1)c1ccc(NC(=O)c2cccc([N+](=O)[O-])c2)cc1 | – | – | – | – | –
SMILES | WT yeast gro inh | L major viab | ABCB1 block | ABCG2 inh | RAM network inh
COc1ccc(-n2c(-c3ccc(Cl)cc3)c[n+]3c2CCc2ccccc2-3)cc1 | – | 100.2 | – | – | –
Nc1n[nH]c(-c2ccccc2)n1 | – | – | – | – | –
CC(C)(C)n1nnnc1C(c1ccc(C(F)(F)F)cc1)N(Cc1ccccc1)Cc1ccco1 (stereo not drawn) | – | – | – | – | 10.9
Cc1ccc(N(CC(=O)NCc2ccc3c(c2)OCO3)S(=O)(=O)c2c(C)noc2C)cc1 | – | 59 | – | – | –
Cc1c(Br)c(C(F)(F)F)nn1CC(=O)NCc1ccccc1 | – | – | – | – | –
O=C(O)c1ccccc1C(=O)c1ccc2c(c1)N(Cc1ccc(Cl)c(Cl)c1)C(=O)CO2 | 62.9 | 99.6 | – | – | –
COc1ccc(NC(=O)CN2CCC3(O)CCCCC3C2c2cc(OC)ccc2OC)cc1 (stereo not drawn) | – | – | – | – | –
O=C(O)c1ccccc1-c1nc(-c2ccccc2)c(-c2ccccc2)[nH]1 | – | – | – | – | –
CC(=O)NC1(C(F)(F)F)C(=O)Nc2c1c(=O)[nH]c(=O)n2Cc1ccco1 (stereo not drawn) | – | – | – | – | –
Cc1nn(C)cc1S(=O)(=O)N1CCN(Cc2cccc(Cl)c2)CC1 | – | – | – | – | –
Cc1cc(C)cc(C(=O)NCC(=O)OCC(=O)Nc2cccnc2Cl)c1 | – | – | – | – | –
O=C(Cn1ccc(C(F)(F)F)n1)N/N=C/c1ccc(N2CCOCC2)cc1 | – | – | – | – | –
COc1cc(-c2nc(-c3ccccc3)c(-c3cccs3)[nH]2)cc(OC)c1O | – | – | – | – | –
CCNc1nc(SCCOc2ccc(Br)cc2)nc(N(C)C)n1 | – | 58.0 | – | – | –
CCOC(=O)C1CCN(Cc2ccc(Cl)c(Cl)c2)CC1 | – | 87.6 | – | – | –
C1=CCC(CN2CCN(C3CCCCCC3)CC2)CC1 (stereo not drawn) | – | 89.9 | – | – | –
CC(C)Cn1ccc(=O)n(CC(C)C)c1=O | – | – | – | – | –
CN(C(=O)c1ccc(OC2CCN(C(=O)c3cccnc3)CC2)cc1)C1CCCCC1 | – | – | – | – | –
CCN1c2ccccc2-c2nc3ccccc3n2C1c1cccs1 (stereo not drawn) | 64 | 96 | – | – | –
Cc1ccc(N=CC2=C(O)CC(c3ccc(Cl)cc3)CC2=O)cc1 (stereo not drawn) | – | – | · | – | –
CCN1C(=O)/C(=C2/Sc3ccc(OC)cc3N2C)SC1=Nc1cccc(O)c1 | – | 99 | – | – | –
Cc1ccc(O)c(C(CC(=O)NC2CCCCC2)c2ccccc2)c1 (stereo not drawn) | – | – | – | – | –
O=C(O)c1ccc(N2CC3CC(C2)c2cccc(=O)n2C3)c(NC(=S)Nc2ccc(Br)cc2)c1 (stereo not drawn) | – | – | – | – | –
O=[N+]([O-])c1ccc(/C=C/c2ccc3cccc([N+](=O)[O-])c3n2)cc1 | – | 51 | – | – | –
COc1cc([N+](=O)[O-])ccc1NC(=O)CC1SC(=Nc2ccc(F)cc2)N(CCC2=CCCCC2)C1=O (stereo not drawn) | – | – | – | – | –
SMILES | WT yeast gro inh | L major viab | ABCB1 block | ABCG2 inh | RAM network inh
N=c1c(S(=O)(=O)c2ccccc2)cc2c(=O)n3ccccc3nc2n1Cc1ccco1 | – | – | – | – | –
COc1ccc(C(C[N+](=O)[O-])c2c(-c3ccccc3)cc3ccccn23)c(OC)c1 (stereo not drawn) | – | 100.2 | – | – | –
Cc1nnc(SCCn2c(N3CCC(Cc4ccccc4)CC3)nc3c2c(=O)[nH]c(=O)n3C)s1 | – | · | · | · | ·
O=C(CCC(=O)Nc1ccccc1)NNC(=O)COc1ccccc1 | – | – | – | – | –
COc1ccc2nc(NC(=O)C(NS(=O)(=O)c3cccs3)C(C)C)sc2c1 (stereo not drawn) | – | 89 | – | – | 8.8
CCOC(=O)c1sc2nc(C)nc(NCCc3ccccn3)c2c1C | – | – | – | – | –
Cc1nc(C(=O)NC(C)C)nn1-c1cc(Cl)cc(Cl)c1 | – | – | – | – | –
CC(C)(C)SCCNC(=O)CN(c1ccccc1)S(=O)(=O)c1ccccc1 | – | – | – | – | –
O=C(Nc1cccc(F)c1)NC1(C(=O)N2CCOCC2)CCCCC1 | – | – | – | – | –
CCC(NC(=O)c1ccccc1NC(=O)c1ccc(C)cc1)C(=O)O (stereo not drawn) | – | – | – | – | –
CCOP(=O)(c1ccccc1)c1nc(-c2ccccc2Cl)oc1N1CCCCC1 (stereo not drawn) | 66.4 | – | – | – | –
CCSC1=NCCN1S(=O)(=O)c1ccc(Cl)cc1 | – | – | – | – | –
Fc1cccc(-c2cc3nc4c(c(NCc5ccco5)n3n2)CCCC4)c1 | 83.0 | 86.7 | – | – | –
Clc1cccc(-c2ccc(CNCCCN3CCOCC3)o2)c1 | – | 77 | – | – | –

From PubChem BioAssay
